Results published in ChEMBL document CHEMBL4007408, “Identification of Novel Triazole-Based Nicotinamide Phosphoribosyltransferase (NAMPT) Inhibitors Endowed with Antiproliferative and Antiinflammatory Activity” (J Med Chem, 2017).
pEC50, pIC50: −log10 of the molar value. Each block holds one compound with its values, some of them ahead of it.

Tests used:
[1] = tested on: SH-SY5Y; assay: Cytotoxicity against human SH-SY5Y cells assessed as reduction in cell viability after 56 hrs by MTT assay; format: functional, cell-based; conditions: for pEC50: Homo sapiens, SH-SY5Y, 56 h, read-out: EC50; for EC50: sh-sy5y
[2] = biological target: Nicotinamide phosphoribosyltransferase (Mus musculus, UniProt Q99KQ4); assay: Inhibition of recombinant mouse NAMPT expressed in bacterial expression system using nicotinamide as substrate after 1 hr by fluorescence based NMNAT-3 enzyme coupled assay; conditions: for pIC50: read-out: IC50
Sequence of Nicotinamide phosphoribosyltransferase (Q99KQ4 whole entry): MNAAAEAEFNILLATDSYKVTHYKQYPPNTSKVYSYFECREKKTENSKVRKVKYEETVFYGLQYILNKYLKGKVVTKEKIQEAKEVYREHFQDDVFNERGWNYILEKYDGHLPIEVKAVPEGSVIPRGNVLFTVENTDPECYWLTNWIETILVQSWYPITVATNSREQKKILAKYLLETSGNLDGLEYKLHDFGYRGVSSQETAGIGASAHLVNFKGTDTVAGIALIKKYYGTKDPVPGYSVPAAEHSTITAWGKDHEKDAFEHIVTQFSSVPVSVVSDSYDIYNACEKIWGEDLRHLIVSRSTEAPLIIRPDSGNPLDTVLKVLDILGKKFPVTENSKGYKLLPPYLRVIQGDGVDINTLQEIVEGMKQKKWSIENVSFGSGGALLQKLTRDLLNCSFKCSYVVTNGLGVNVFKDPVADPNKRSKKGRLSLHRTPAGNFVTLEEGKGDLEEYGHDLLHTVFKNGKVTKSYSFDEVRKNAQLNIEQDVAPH

[3] = tested on: Liver; assay: Drug metabolism in human liver microsomes assessed as pyridine N-oxidation by measuring 7-(4-(pyridin-3-yl)-1H-1,2,3-triazol-1-yl)heptanoic acid formation after 60 mins in presence of NADPH-regenerating system by LC-UV analysis; format: ADME, microsome
Procedure, shortened: (§1)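 Metabolites were characterized by LC-ESI-MSn on supernatants of 60 min, 37 °C incubations. Each used 50 μM substrate with rat or human liver microsomes (1.0 mg/ml protein) in 50 mM Tris-HCl pH 7.4 with 3.3 mM MgCl2, 1% acetonitrile and an NADPH-regenerating system. Reactions were quenched with cold acetonitrile and centrifuged.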

[4] = tested on: Liver; assay: Drug metabolism in Wistar Han rat liver microsomes assessed as pyridine N-oxidation by measuring 7-(4-(pyridin-3-yl)-1H-1,2,3-triazol-1-yl)heptanoic acid formation after 60 mins in presence of NADPH-regenerating system by LC-UV analysis; format: ADME, microsome; procedure, shortened: as §1
[5] = tested on: Liver; assay: Drug metabolism in Wistar Han rat liver microsomes assessed as pyridine N-oxidation by measuring biphenyl-2-carboxamide formation after 60 mins in presence of NADPH-regenerating system by LC-UV analysis; format: ADME, microsome; conditions: 1 h; procedure, shortened: as §1
[6] = tested on: Liver; assay: Drug metabolism in human liver microsomes assessed as pyridine N-oxidation by measuring biphenyl-2-carboxamide formation after 60 mins in presence of NADPH-regenerating system by LC-UV analysis; format: ADME, microsome; conditions: 1 h; procedure, shortened: as §1
[7] = tested on: Liver; assay: Drug level in Wistar Han rat liver microsomes treated with N-(biphenyl-2-yl)-8-(4-(pyridin-3-yl)-1H-1,2,3-triazol-1-yl)octanamide after 60 mins by LC-ESI-MS analysis; format: ADME, microsome
[8] = tested on: Liver; assay: Drug level in human liver microsomes treated with N-(biphenyl-2-yl)-8-(4-(pyridin-3-yl)-1H-1,2,3-triazol-1-yl)octanamide after 60 mins by LC-ESI-MS analysis; format: ADME, microsome
[9] = tested on: Liver; assay: Drug level in human liver microsomes treated with N-(7-(4-(Pyridin-3-yl)-1H-1,2,3-triazol-1-yl)heptyl)-[1,1'-biphenyl]-2-carboxamide after 60 mins in presence of NADPH-regenerating system by LC-UV analysis; format: ADME, microsome
Procedure, shortened: (§2)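 Substrate at 50 μM final, with rat or human liver microsomes at 1.0 mg/ml protein, in 50 mM Tris-HCl pH 7.4. Mix held 3.3 mM MgCl2, 1% acetonitrile and an NADPH-regenerating system (1.3 mM β-NADP, 3.3 mM glucose 6-phosphate, 0.4 U/ml G6PDH). Shaken 60 min at 37 °C, stopped with ice-cold acetonitrile. LC-UV gave % residual substrate versus a no-microsome control, mean of two replicates.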

[10] = tested on: Liver; assay: Drug level in Wistar Han rat liver microsomes treated with N-(7-(4-(Pyridin-3-yl)-1H-1,2,3-triazol-1-yl)heptyl)-[1,1'-biphenyl]-2-carboxamide after 60 mins in presence of NADPH-regenerating system by LC-UV analysis; format: ADME, microsome; procedure, shortened: as §2

SMILES: c1ccc(-c2ccccc2OCc2ccc(CCn3cc(-c4cccnc4)nn3)cc2)cc1
- pEC50 [1]: 6.80

SMILES: O=C(NCCCCCCn1cc(-c2cccnc2)nn1)Nc1ccccc1-c1ccccc1
- pEC50 [1]: 7.37

- pIC50 [2]: 6.57
SMILES: O=C(CCCCCCCc1nnc(-c2cccnc2)[nH]1)Nc1ccccc1-c1ccccc1
- pEC50 [1]: 7.08

- Drug metabolism [3]: Metabolite_Detected
- Drug metabolism [4]: Metabolite_Detected
- IC50 [2]: Not Active
- Drug metabolism [5]: Metabolite_Detected
- Drug metabolism [6]: Metabolite_Detected
SMILES: [O-][n+]1cccc(-c2cn(CCCCCCOc3ccccc3-c3ccccc3)nn2)c1
- EC50 [1]: Not Active

SMILES: Nc1ccccc1-c1ccccc1
- Drug metabolism [7]: Metabolite_Detected
- Drug metabolism [8]: Metabolite_Detected

SMILES: c1ccc(-c2ccccc2-c2cn(CCCCCCCCn3cc(-c4cccnc4)nn3)nn2)cc1
- pEC50 [1]: 7.13

SMILES: O=S(=O)(NCCCCCCn1cc(-c2cccnc2)nn1)c1ccccc1-c1ccccc1
- pEC50 [1]: 7.00

SMILES: c1ccc(-c2ccccc2-c2cn(CCCCCCn3cc(-c4cccnc4)nn3)nn2)cc1
- pEC50 [1]: 7.44

SMILES: c1ccc(-c2ccccc2CNCCCCCCCCn2cc(-c3cccnc3)nn2)cc1
- pEC50 [1]: 6.69

SMILES: O=C(NCCCCCCCCn1cc(-c2cccnc2)nn1)Nc1ccccc1-c1ccccc1
- pEC50 [1]: 6.81

- Drug metabolism [3]: Metabolite_Detected
- Drug metabolism [4]: Metabolite_Detected
- IC50 [2]: Not Active
- Drug metabolism [5]: Metabolite_Detected
- Drug metabolism [6]: Metabolite_Detected
SMILES: O=C(NCCCCCCCn1cc(-c2ccc[n+]([O-])c2)nn1)c1ccccc1-c1ccccc1
- EC50 [1]: Not Active

- pIC50 [2]: 7.33
SMILES: O=S(=O)(NCCCCCCCCn1cc(-c2cccnc2)nn1)c1ccccc1-c1ccccc1
- pEC50 [1]: 7.90

- pIC50 [2]: 7.60
SMILES: c1ccc(-c2ccccc2OCCCCCCCCn2cc(-c3cccnc3)nn2)cc1
- pEC50 [1]: 8.09

SMILES: O=S(=O)(NCCCCCCCn1cc(-c2cccnc2)nn1)c1ccccc1Br
- pEC50 [1]: 6.79

- pIC50 [2]: 7.30
SMILES: O=C(CCCCCCCc1cc(-c2cccnc2)on1)Nc1ccccc1-c1ccccc1
- pEC50 [1]: 7.22

- Drug metabolism [9]: Metabolite_Detected
- Drug metabolism [10]: Metabolite_Detected
SMILES: NC(=O)c1ccccc1-c1ccccc1

SMILES: O=C(NCCCCCCn1cc(-c2cccnc2)nn1)c1ccccc1-c1ccccc1
- pEC50 [1]: 7.65

- pIC50 [2]: 7.81
SMILES: c1ccc(-c2ccccc2OCCc2ccc(Cn3cc(-c4cccnc4)nn3)cc2)cc1
- pEC50 [1]: 8.62

SMILES: O=C(Nc1ccccc1-c1ccccc1)OCCCCCCCn1cc(-c2cccnc2)nn1
- pEC50 [1]: 7.44

SMILES: O=C(CCCCCCCc1cnc(-c2cccnc2)s1)Nc1ccccc1-c1ccccc1
- pEC50 [1]: 5.28
